# Results reported in ChEMBL document CHEMBL3804761, “Synthesis of a stable and orally bioavailable englerin analogue” (Bioorg Med Chem Lett, 2016).
# Experiments:
# Assay type in all cases: functional
# U-251 = experiment: Growth inhibition of human U251 cells assessed as cell growth at 10 uM incubated for 48 hrs by sulforhodamine B assay relative to control; details: U-251, 48 h, read-out: Activity
# Summary of the method: (§1)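 NCI 60-cell line standard protocol, one-dose screen: single final concentration 10 µM, 2-day drug exposure, sulforhodamine B (SRB) endpoint; read-out is growth percent relative to untreated control.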
# SK-MEL-2 [1] = experiment: Growth inhibition of human SK-MEL-2 cells assessed as cell growth at 10 uM incubated for 48 hrs by sulforhodamine B assay relative to control; details: SK-MEL-2, 48 h, read-out: Activity
# Summary of the method: (§2)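 Run in the standard NCI 60-cell-line screen. Cells were exposed to drug for two days, and the read-out was sulforhodamine B staining. Compound was tested at a single final concentration of 10 µM in every line, and results are reported as growth percent.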
# [2] = Growth inhibition of human OVCAR3 cells assessed as cell growth at 10 uM incubated for 48 hrs by sulforhodamine B assay relative to control; details: OVCAR-3, 48 h, read-out: Activity; summary of the method: as §2
# [3] = Growth inhibition of human SKOV3 cells assessed as cell growth at 10 uM incubated for 48 hrs by sulforhodamine B assay relative to control; details: SK-OV-3, 48 h, read-out: Activity; summary of the method: as §2
# A498 = experiment: Growth inhibition of human A498 cells assessed as cell growth at 10 uM incubated for 48 hrs by sulforhodamine B assay relative to control; details: A498, 48 h, read-out: Activity
# [4] = Growth inhibition of human UO31 cells assessed as cell growth at 10 uM incubated for 48 hrs by sulforhodamine B assay relative to control; details: UO-31, 48 h, read-out: Activity; summary of the method: as §1
# [5] = Growth inhibition of human Hs 578T cells assessed as cell growth at 10 uM incubated for 48 hrs by sulforhodamine B assay relative to control; details: read-out: Activity
# MDA-MB-468 = experiment: Growth inhibition of human MDA-MB-468 cells assessed as cell growth at 10 uM incubated for 48 hrs by sulforhodamine B assay relative to control; details: MDA-MB-468, 48 h, read-out: Activity; summary of the method: as §2
# NCI-H322M [6] = experiment: Growth inhibition of human NCI-H322M cells incubated for 48 hrs by sulforhodamine B assay; details: for TGI: read-out: pTGI (converted)
# Summary of the method: (§3)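 NCI 60-cell-line panel, standard protocol. Cells exposed to compound for two days, growth read by sulforhodamine B staining. Tested at five 10-fold dilutions, top concentration 100 µM, to give dose-response curves.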
# [7] = Growth inhibition of human SF539 cells incubated for 48 hrs by sulforhodamine B assay; details: SF-539, 48 h; for TGI: read-out: pTGI (converted); summary of the method: as §3
# M14 = experiment: Growth inhibition of human M14 cells incubated for 48 hrs by sulforhodamine B assay; details: M14, 48 h; for TGI: read-out: pTGI (converted); summary of the method: as §3
# SK-MEL-2 [8] = experiment: Growth inhibition of human SK-MEL-2 cells incubated for 48 hrs by sulforhodamine B assay; details: SK-MEL-2, 48 h; for TGI: read-out: pTGI (converted); summary of the method: as §3
# [9] = Growth inhibition of human UACC257 cells incubated for 48 hrs by sulforhodamine B assay; details: UACC-257, 48 h; for CC50: read-out: pLC50 (the source's name) (converted); for TGI: read-out: pTGI (converted)
# Summary of the method: (§4)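 Tested in the standard NCI 60-cell-line protocol with two-day drug exposure and a sulforhodamine B endpoint. Compounds were first screened at a single final concentration of 10 µM, reported as growth percent. They were then run as five 10-fold dilutions starting from a high concentration of 100 µM to give dose-response curves.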
# [10] = Growth inhibition of human IGROV1 cells incubated for 48 hrs by sulforhodamine B assay; details: IGROV-1, 48 h; for CC50: read-out: pLC50 (the source's name) (converted); for TGI: read-out: pTGI (converted); summary of the method: as §3
# [11] = Growth inhibition of human OVCAR4 cells incubated for 48 hrs by sulforhodamine B assay; details: OVCAR-4, 48 h; for TGI: read-out: pTGI (converted); summary of the method: as §3
# [12] = Growth inhibition of human SKOV3 cells incubated for 48 hrs by sulforhodamine B assay; details: SK-OV-3, 48 h; for TGI: read-out: pTGI (converted); summary of the method: as §4
# [13] = Growth inhibition of human Caki1 cells incubated for 48 hrs by sulforhodamine B assay; details: CAKI-1, 48 h; for TGI: read-out: pTGI (converted); summary of the method: as §3
# SN12C = experiment: Growth inhibition of human SN12C cells incubated for 48 hrs by sulforhodamine B assay; details: for CC50: read-out: pLC50 (the source's name) (converted); for TGI: read-out: pTGI (converted); summary of the method: as §4
# [14] = Growth inhibition of human PC3 cells incubated for 48 hrs by sulforhodamine B assay; details: PC-3, 48 h; for CC50: read-out: pLC50 (the source's name) (converted); for TGI: read-out: pTGI (converted); summary of the method: as §3
# [15] = Growth inhibition of human DU145 cells incubated for 48 hrs by sulforhodamine B assay; details: DU-145, 48 h; for CC50: read-out: pLC50 (the source's name) (converted); for TGI: read-out: pTGI (converted); summary of the method: as §3
# MCF7 = experiment: Growth inhibition of human MCF7 cells incubated for 48 hrs by sulforhodamine B assay; details: MCF7, 48 h; for CC50: read-out: pLC50 (the source's name) (converted); for TGI: read-out: pTGI (converted); summary of the method: as §3
# MDA-MB-231 = experiment: Growth inhibition of human MDA-MB-231 cells incubated for 48 hrs by sulforhodamine B assay; details: MDA-MB-231, 48 h; for CC50: read-out: pLC50 (the source's name) (converted); for TGI: read-out: pTGI (converted); summary of the method: as §3
# [16] = Growth inhibition of human Hs 578T cells incubated for 48 hrs by sulforhodamine B assay; details: for CC50: read-out: pLC50 (the source's name) (converted); for TGI: read-out: pTGI (converted)
# K562 = experiment: Growth inhibition of human K562 cells assessed as cell growth at 10 uM incubated for 48 hrs by sulforhodamine B assay relative to control; details: K562, 48 h, read-out: Activity; summary of the method: as §2
# SR = experiment: Growth inhibition of human SR cells assessed as cell growth at 10 uM incubated for 48 hrs by sulforhodamine B assay relative to control; details: read-out: Activity; summary of the method: as §2
# NCI-H322M [17] = experiment: Growth inhibition of human NCI-H322M cells assessed as cell growth at 10 uM incubated for 48 hrs by sulforhodamine B assay relative to control; details: read-out: Activity; summary of the method: as §2
# [18] = Growth inhibition of human COLO205 cells assessed as cell growth at 10 uM incubated for 48 hrs by sulforhodamine B assay relative to control; details: COLO 205, 48 h, read-out: Activity; summary of the method: as §2
# [19] = Growth inhibition of human HCC2998 cells assessed as cell growth at 10 uM incubated for 48 hrs by sulforhodamine B assay relative to control; details: HCC 2998, 48 h, read-out: Activity
# Summary of the method: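 Single-dose screen in the NCI 60-cell-line panel at one final concentration of 10 µM. Two-day drug exposure with a sulforhodamine B endpoint. Values are growth percent for each cell line.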
# [20] = Growth inhibition of human HCT15 cells assessed as cell growth at 10 uM incubated for 48 hrs by sulforhodamine B assay relative to control; details: HCT-15, 48 h, read-out: Activity; summary of the method: as §2
smiles,measurement,setting,value
C/C(=C\C(=O)O[C@H]1[C@@H]2[C@H](C)CC[C@H]2[C@]2(C)O[C@@]1(C(C)C)C[C@H]2NC(=O)CO)c1ccccc1,growth at 10 µM,U-251,91.8%
same,growth at 10 µM,SK-MEL-2 [1],104%
same,growth at 10 µM,[2],121%
same,growth at 10 µM,[3],110%
same,growth at 10 µM,A498,-24.6%
same,growth at 10 µM,[4],17.5%
same,growth at 10 µM,[5],-8.92%
same,growth at 10 µM,MDA-MB-468,101%
same,GI50,NCI-H322M [6],> 100 µM
same,LC50,NCI-H322M [6],> 100 µM
same,TGI,NCI-H322M [6],> 100 µM
same,GI50,[7],49 µM
same,LC50,[7],> 100 µM
same,TGI,[7],> 100 µM
same,GI50,M14,44.7 µM
same,LC50,M14,> 100 µM
same,TGI,M14,> 100 µM
same,GI50,SK-MEL-2 [8],31.6 µM
same,LC50,SK-MEL-2 [8],> 100 µM
same,TGI,SK-MEL-2 [8],> 100 µM
same,GI50,[9],34.7 µM
same,CC50,[9],> 100 µM
same,TGI,[9],> 100 µM
same,GI50,[10],> 100 µM
same,CC50,[10],> 100 µM
same,TGI,[10],> 100 µM
same,GI50,[11],35.5 µM
same,LC50 (concentration killing 50% of cells),[11],> 100 µM
same,TGI,[11],> 100 µM
same,GI50,[12],30.2 µM
same,LC50,[12],> 100 µM
same,TGI,[12],> 100 µM
same,GI50,[13],40.7 µM
same,LC50,[13],> 100 µM
same,TGI,[13],> 100 µM
same,GI50,SN12C,11.5 µM
same,CC50,SN12C,> 100 µM
same,TGI,SN12C,66.1 µM
same,GI50,[14],18.6 µM
same,CC50,[14],> 100 µM
same,TGI,[14],> 100 µM
same,GI50,[15],60.3 µM
same,CC50,[15],> 100 µM
same,TGI,[15],> 100 µM
same,GI50,MCF7,27.5 µM
same,CC50,MCF7,> 100 µM
same,TGI,MCF7,> 100 µM
same,GI50,MDA-MB-231,38 µM
same,CC50,MDA-MB-231,> 100 µM
same,TGI,MDA-MB-231,> 100 µM
same,GI50,[16]; read-out: GI50,2.24 µM
same,GI50,[16]; read-out: pGI50 (converted),2.24 µM
same,CC50,[16],> 100 µM
same,TGI,[16],6.92 µM
same,growth at 10 µM,K562,92.3%
same,growth at 10 µM,SR,117%
same,growth at 10 µM,NCI-H322M [17],105%
same,growth at 10 µM,[18],107%
same,growth at 10 µM,[19],104%
same,growth at 10 µM,[20],100%
CC(C)[C@@]12C[C@@H](NC(=O)CO)[C@@](C)(O1)[C@@H]1CC[C@@H](C)[C@H]1[C@@H]2OC(=O)/C=C/c1ccccc1,growth at 10 µM,U-251,92.3%
same,growth at 10 µM,SK-MEL-2 [1],101%
same,growth at 10 µM,[2],106%
same,growth at 10 µM,[3],101%
same,growth at 10 µM,A498,-15.2%
same,growth at 10 µM,[4],57.2%
same,growth at 10 µM,[5],9%
same,growth at 10 µM,MDA-MB-468,91.3%
same,GI50,NCI-H322M [6],> 50.1 µM
same,LC50,NCI-H322M [6],> 50.1 µM
same,TGI,NCI-H322M [6],> 50.1 µM
same,GI50,[7],42.7 µM
same,LC50,[7],> 50.1 µM
same,TGI,[7],> 50.1 µM
same,GI50,M14,16.6 µM
same,LC50,M14,> 50.1 µM
same,TGI,M14,> 50.1 µM
same,GI50,SK-MEL-2 [8],14.8 µM
same,LC50,SK-MEL-2 [8],> 50.1 µM
same,TGI,SK-MEL-2 [8],37.2 µM
same,GI50,[9],10.5 µM
same,CC50,[9],> 50.1 µM
same,TGI,[9],45.7 µM
same,GI50,[10],> 50.1 µM
same,CC50,[10],> 50.1 µM
same,TGI,[10],> 50.1 µM
same,GI50,[11],17.8 µM
same,LC50 (concentration killing 50% of cells),[11],> 50.1 µM
same,TGI,[11],> 50.1 µM
same,GI50,[12],> 50.1 µM
same,LC50,[12],> 50.1 µM
same,TGI,[12],> 50.1 µM
same,GI50,[13],9.55 µM
same,LC50,[13],> 50.1 µM
same,TGI,[13],> 50.1 µM
same,GI50,SN12C,10.7 µM
same,CC50,SN12C,> 50.1 µM
same,TGI,SN12C,> 50.1 µM
same,GI50,[14],11.7 µM
same,CC50,[14],> 50.1 µM
same,TGI,[14],> 50.1 µM
same,GI50,[15],25.1 µM
same,CC50,[15],> 50.1 µM
same,TGI,[15],> 50.1 µM
same,GI50,MCF7,14.5 µM
same,CC50,MCF7,> 50.1 µM
same,TGI,MCF7,> 50.1 µM
same,GI50,MDA-MB-231,24.5 µM
same,CC50,MDA-MB-231,> 50.1 µM
same,TGI,MDA-MB-231,> 50.1 µM
same,GI50,[16]; read-out: GI50,0.832 µM
same,GI50,[16]; read-out: pGI50 (converted),0.832 µM
same,CC50,[16],> 50.1 µM
same,TGI,[16],3.39 µM
same,growth at 10 µM,K562,86.6%
same,growth at 10 µM,SR,79.1%
same,growth at 10 µM,NCI-H322M [17],77.8%
same,growth at 10 µM,[18],96.4%
same,growth at 10 µM,[20],108%
